{"data": "Published values pooled from the literature", "target": "Serine/threonine-protein kinase 33 (STK33, Homo sapiens, UniProt Q9BYT3)", "note": "Each line is one published result; the experiments were not run side by side."}
{"SMILES": "Cc1ncc([N+](=O)[O-])n1C(=NO)c1ccccc1C(F)(F)F", "effect on": "enzyme activity", "action": "inhibitor", "concentration": "10 µM", "quantity": "inhibition", "result": "11.4%"}
{"SMILES": "Nc1ncnc2occ(-c3ccc(NC(=O)Nc4cc(C(F)(F)F)ccc4F)cc3)c12", "effect on": "enzyme activity", "action": "inhibitor", "concentration": "20 µM", "quantity": "remaining activity", "result": "4.3%"}
{"SMILES": "Cn1cc(Cl)c2c(Oc3c(F)cc(Nc4cc(Cl)nc(N)n4)cc3F)ccnc21", "effect on": "cell-free assay", "method": "competition with immobilised ligand", "concentration": "0.1 µM", "quantity": "remaining binding", "result": "100%"}
{"SMILES": "Cn1cnc(Br)c1C1=CN(c2ncnc3[nH]cnc23)CCS1", "effect on": "enzyme activity", "action": "inhibitor", "method": "radiometric", "concentration": "2 µM", "quantity": "inhibition", "result": "78.4%"}
{"SMILES": "CCS(=O)(=O)c1cc2cc(C[C@@](O)(CC(C)(C)c3ccc(F)cc3C(N)=O)C(F)(F)F)[nH]c2cn1", "effect on": "cell-free assay", "method": "competition with immobilised ligand", "concentration": "1 µM", "quantity": "remaining binding", "result": "91%"}
{"SMILES": "Cc1ccc(NC(=O)c2ccc(C)c(C(F)(F)F)c2)cc1C#Cc1nn(C2CCC(O)CC2)c2ncnc(N)c12 (stereo not shown)", "effect on": "cell-free assay", "concentration": "10 µM", "quantity": "remaining signal", "result": "109%"}
{"SMILES": "CC(C)(O)[C@H]1CC[C@H](Nc2ccc3ncc(-c4cccc(C(F)(F)F)c4)n3n2)CC1", "effect on": "enzyme activity", "action": "inhibitor", "concentration": "1 µM", "quantity": "remaining activity", "result": "40.5%"}
{"SMILES": "CCCS(=O)(=O)Nc1ccc(F)c(C(=O)c2c[nH]c3ncc(-c4ccc(Cl)cc4)cc23)c1F", "effect on": "enzyme activity", "action": "inhibitor", "concentration": "1 µM", "quantity": "inhibition", "result": "< 10%"}
{"SMILES": "FC(F)(F)Oc1cccc(-c2cnc3ccc(-c4ccncc4)nn23)c1", "effect on": "enzyme activity", "action": "inhibitor", "method": "radiometric", "concentration": "1 µM", "quantity": "activity vs control", "result": "95%"}
{"SMILES": "COc1cc(Nc2cnc(C#N)c(O[C@H](C)CN(C)C)n2)ncc1-c1cnn(C)c1", "effect on": "enzyme activity", "action": "inhibitor", "method": "radiometric", "concentration": "10 µM", "quantity": "remaining activity", "result": "16%"}
{"SMILES": "CCc1ccccc1C(=O)Nc1n[nH]c2c(C)c(F)c(C3C(C#N)=C(C)N(C)C(C)=C3C#N)cc12", "effect on": "cell-free assay", "method": "competition with immobilised ligand", "concentration": "1 µM", "quantity": "remaining binding", "result": "100%"}
{"SMILES": "Cc1ccc(Nc2nccc(N(C)c3ccc4c(C)n(C)nc4c3)n2)cc1S(N)(=O)=O", "effect on": "enzyme activity", "action": "inhibitor", "concentration": "10 µM", "quantity": "inhibition", "result": "34%"}
{"SMILES": "CCCOc1ccc(OC)c(F)c1C(=O)c1ccc(C(=O)N[C@@H]2CNC[C@H]2NC(=O)c2ccc3[nH]ncc3c2)cc1", "effect on": "enzyme activity", "action": "inhibitor", "concentration": "10 µM", "quantity": "remaining activity", "result": "7%"}
{"SMILES": "CS(=O)(=O)N1CCCC(NC(=O)[C@H](CCC2CCCCC2)NC(=O)c2ccc(CNc3ncnc4c3nnn4-c3ccccc3)cc2)C1 (stereo partly shown)", "effect on": "cell-free assay", "method": "competition with immobilised ligand", "concentration": "0.1 µM", "quantity": "remaining binding", "result": "84%"}
{"SMILES": "O=C(Nc1cnn(-c2csc(C(=O)NC3COC3)c2)c1)Nc1ccccc1Cl", "effect on": "enzyme activity", "action": "inhibitor", "concentration": "5 µM", "quantity": "remaining activity", "result": "99.3%"}
{"SMILES": "Cn1nc(C(=O)NCc2ccc(C(=O)O)cc2)cc1-c1ccc2[nH]ccc2c1", "effect on": "cell-free assay", "method": "competition with immobilised ligand", "concentration": "0.1 µM", "quantity": "remaining binding", "result": "87%"}
{"SMILES": "Cn1cncc1C1=CN(c2ncnc3[nH]cnc23)CCS1", "effect on": "enzyme activity", "action": "inhibitor", "method": "radiometric", "concentration": "2 µM", "quantity": "inhibition", "result": "80.5%"}
{"SMILES": "O=C(Nc1cnn(-c2csc(C(=O)NC3COC3)c2)c1)Nc1c(F)cccc1Cl", "effect on": "enzyme activity", "action": "inhibitor", "concentration": "5 µM", "quantity": "remaining activity", "result": "81.8%"}
{"SMILES": "Cc1ccc(C(=O)Nc2ccc(CN3CCN(C)CC3)c(C(F)(F)F)c2)cc1C#Cc1cnc2cccnn12", "effect on": "enzyme activity", "action": "inhibitor", "concentration": "23.5 nM", "quantity": "remaining activity", "result": "96%"}
